Key:
[1] = biological target: Butyrylcholinesterase (Equus caballus, UniProt Q9N1N9); experiment: Inhibition of equine serum BuChE by Ellman's assay
Procedure, shortened: (§1)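 Ellman photometric assay with electric eel AChE (type VI-S) or equine serum BChE (enzyme solution 2.5 U/mL) in phosphate buffer, pH 8.0. Enzyme and inhibitor stand together for 5 min, then DTNB is added. The reaction starts with acetylthiocholine (AChE) or butyrylthiocholine (BChE), and A412 is read 2.5 min later at 25 °C. At least five concentrations (highest 10^-4 M final) are run in triplicate. Percent activity versus the no-inhibitor reference is plotted against log concentration; each value is the mean of ≥3 independent runs.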

[2] = Selectivity ratio of IC50 for electric eel AChE to IC50 for equine serum BuChE
[3] = Cytotoxicity against mouse brain N11 cells from by MTT assay; assay type: cell-based
Procedure, shortened: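 N11 microglia (embryonic mouse brain, retrovirus-immortalized) were kept in DMEM with 10% heat-inactivated FCS and 2 mM glutamine. Cells were seeded at 5×10³/well and grown 24 h, then exposed 24 h to compound or solvent in phenol-red-free medium with 1% FCS.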

[4] = biological target: Acetylcholinesterase (Electrophorus electricus) (UniProt O42275); experiment: Inhibition of electric eel AChE at 10 uM by Ellman's assay; procedure, shortened: as §1
Chain of Acetylcholinesterase (Electrophorus electricus) (O42275 24-633 limits assumed): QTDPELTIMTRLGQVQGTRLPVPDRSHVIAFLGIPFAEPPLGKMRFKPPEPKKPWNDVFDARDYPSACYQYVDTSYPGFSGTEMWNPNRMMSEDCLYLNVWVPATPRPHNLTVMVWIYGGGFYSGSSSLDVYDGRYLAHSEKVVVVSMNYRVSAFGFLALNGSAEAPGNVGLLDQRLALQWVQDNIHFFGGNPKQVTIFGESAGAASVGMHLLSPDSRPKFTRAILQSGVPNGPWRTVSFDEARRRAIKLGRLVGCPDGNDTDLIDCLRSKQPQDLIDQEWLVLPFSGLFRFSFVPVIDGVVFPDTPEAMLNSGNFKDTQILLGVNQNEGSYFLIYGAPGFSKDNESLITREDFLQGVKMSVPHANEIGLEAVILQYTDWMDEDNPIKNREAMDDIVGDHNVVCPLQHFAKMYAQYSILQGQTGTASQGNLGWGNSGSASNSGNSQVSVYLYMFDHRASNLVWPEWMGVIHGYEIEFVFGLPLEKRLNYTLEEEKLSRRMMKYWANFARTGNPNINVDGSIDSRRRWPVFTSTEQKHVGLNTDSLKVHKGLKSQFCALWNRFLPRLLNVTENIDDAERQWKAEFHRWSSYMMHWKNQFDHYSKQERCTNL

[5] = Antioxidant scavenging activity against AAPH-induced peroxyl radical assessed as trolox equivalent per uM of compound by ORAC-fluorescein assay; assay type: physicochemical
Procedure, shortened: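 Peroxyl radicals generated by AAPH (12 mM final) at 37 °C in 75 mM phosphate buffer pH 7.4. Sample (0.5–10 µM) was preincubated 15 min with fluorescein (300 nM final), then AAPH added. Fluorescence (ex 485/em 535 nm) read every 60 s for 90 min. Net AUC vs blank was calibrated against Trolox (1–8 µM final). Each run fourfold, at least four independent runs.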

[6] = biological target: Acetylcholinesterase (Electrophorus electricus, UniProt O42275); experiment: Inhibition of electric eel AChE type 6S by Ellman's assay
Chain of Acetylcholinesterase (O42275 whole entry): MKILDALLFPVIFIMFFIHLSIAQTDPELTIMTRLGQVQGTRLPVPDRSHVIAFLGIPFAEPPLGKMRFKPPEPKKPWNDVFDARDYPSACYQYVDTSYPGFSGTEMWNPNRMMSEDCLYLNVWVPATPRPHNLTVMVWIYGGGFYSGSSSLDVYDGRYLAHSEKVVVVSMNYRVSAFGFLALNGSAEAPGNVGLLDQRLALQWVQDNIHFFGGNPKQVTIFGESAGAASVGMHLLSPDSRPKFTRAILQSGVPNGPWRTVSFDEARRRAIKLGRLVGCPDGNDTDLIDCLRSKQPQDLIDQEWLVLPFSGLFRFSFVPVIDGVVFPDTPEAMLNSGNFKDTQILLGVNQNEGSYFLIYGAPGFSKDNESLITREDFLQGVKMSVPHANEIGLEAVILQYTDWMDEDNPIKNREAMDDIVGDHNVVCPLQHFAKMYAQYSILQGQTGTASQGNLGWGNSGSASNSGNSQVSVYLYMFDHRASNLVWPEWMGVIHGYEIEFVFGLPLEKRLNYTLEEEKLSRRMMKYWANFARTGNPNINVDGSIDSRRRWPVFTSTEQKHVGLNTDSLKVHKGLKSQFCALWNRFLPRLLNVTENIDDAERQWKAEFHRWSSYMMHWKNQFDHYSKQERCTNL

Chain of Butyrylcholinesterase (Q9N1N9 whole entry): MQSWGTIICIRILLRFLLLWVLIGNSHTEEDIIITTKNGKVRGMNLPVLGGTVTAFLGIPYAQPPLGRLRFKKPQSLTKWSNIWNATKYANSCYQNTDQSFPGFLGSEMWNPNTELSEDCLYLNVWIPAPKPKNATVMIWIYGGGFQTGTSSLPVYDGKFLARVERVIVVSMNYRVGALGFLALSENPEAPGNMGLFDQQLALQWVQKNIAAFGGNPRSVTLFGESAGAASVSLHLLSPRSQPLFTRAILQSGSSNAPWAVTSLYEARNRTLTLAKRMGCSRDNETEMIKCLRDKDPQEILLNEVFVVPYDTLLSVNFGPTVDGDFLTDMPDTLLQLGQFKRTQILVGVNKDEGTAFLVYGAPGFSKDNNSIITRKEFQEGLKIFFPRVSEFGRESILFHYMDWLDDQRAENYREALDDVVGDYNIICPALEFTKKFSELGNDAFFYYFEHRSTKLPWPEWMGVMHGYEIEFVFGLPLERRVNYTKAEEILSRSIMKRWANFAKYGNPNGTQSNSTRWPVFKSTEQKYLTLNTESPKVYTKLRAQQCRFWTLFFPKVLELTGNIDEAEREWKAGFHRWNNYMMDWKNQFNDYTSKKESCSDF

Compound | IC50 [1] [µM] | Ratio IC50 [2] | IC50 [3] [µM] | inhibition [4] [%] | Activity [5] | IC50 [6] [µM]
O=C(CCCCC1CCSS1)NCCCCCCCC/N=c1/c2ccccc2nc2n1CCCCCC2 (stereo unspecified) | 0.023 | > 5000 | 6.54 | < 10 | 0.4 | 
NCCCCCCCC/N=c1/c2ccc(Cl)cc2nc2n1CCC2 | 0.012 | 10.7 | 6.27 |  | 0.1 | 0.13
O=C(CCCCC1CCSS1)NCCCCCCC/N=c1/c2ccc(Cl)cc2nc2n1CCC2 (stereo unspecified) | 0.014 | 134 |  |  |  | 1.94
O=C(CCCCC1CCSS1)NCCCCC/N=c1/c2ccc(Cl)cc2nc2n1CCC2 (stereo unspecified) | 0.053 | 83 |  |  |  | 4.38
O=C(O)CCCCC1CCSS1 (stereo not drawn) [LIPOIC ACID, ALPHA] |  |  |  |  | 0.6 | 
O=C(CCCCC1CCSS1)NCCCCCCCC/N=c1/c2ccc(Cl)cc2nc2n1CCC2 (stereo unspecified) | 0.0057 | 82 | 10.2 |  | 0.5 | 0.468
NCCC/N=c1/c2ccc(Cl)cc2nc2n1CCC2 | 10.2 | 1.9 |  |  |  | 19
NCCCCC/N=c1/c2ccc(Cl)cc2nc2n1CCC2 | 0.19 | 0.9 |  |  |  | 0.17
c1ccc(C/N=c2/c3ccccc3nc3n2CCCCCCC3)cc1 | 1.1 |  |  |  |  | > 500
O=C(CCCCC1CCSS1)NCCC/N=c1/c2ccc(Cl)cc2nc2n1CCC2 (stereo unspecified) | 2.58 | 1.1 | 7.51 |  | 0.8 | 2.84
NCCCCCC/N=c1/c2ccc(Cl)cc2nc2n1CCC2 | 0.38 | 3.9 | 6.01 |  | 0.2 | 1.49
CCCC/N=c1/c2ccc(Cl)cc2nc2n1CCC2 |  | 1.7 |  |  |  | 
NCCCC/N=c1/c2ccc(Cl)cc2nc2n1CCC2 | 0.72 | 0.7 |  |  |  | 0.48
O=C(CCCCC1CCSS1)NCCCCCC/N=c1/c2ccc(Cl)cc2nc2n1CCC2 (stereo unspecified) | 0.026 | 28.8 |  |  |  | 0.74
O=C(CCCCC1CCSS1)NCCCC/N=c1/c2ccc(Cl)cc2nc2n1CCC2 (stereo unspecified) | 0.17 | 27.1 |  |  |  | 4.58
NCCCCCCC/N=c1/c2ccc(Cl)cc2nc2n1CCC2 | 0.71 | 5.7 |  |  |  | 4.06
NCCCCCCCC/N=c1/c2ccccc2nc2n1CCCCCC2 | 0.046 | 73.9 | 3.74 |  | 0.1 | 3.4
Clc1ccc2/c(=N/CCCCCCCC/N=c3/c4ccc(Cl)cc4nc4n3CCC4)n3c(nc2c1)CCC3 | 0.045 |  |  |  |  | 0.05
N=c1c2ccccc2nc2n1CCC2 |  | 1.8 |  |  |  | 

Reference: ChEMBL document CHEMBL1149888 (Bioorg Med Chem, 2008)
